This note sets out measurements from ChEMBL document CHEMBL1141169, “Discovery of 5-arylsulfonamido-3-(pyrrolidin-2-ylmethyl)-1H-indole derivatives as potent, selective 5-HT6 receptor agonists and antagonists” (J Med Chem, 2005).

Test [1] addresses T1, 5-hydroxytryptamine receptor 6 (Homo sapiens, UniProt P50406). Kind of test: Inhibition of [3H]LSD binding to human 5-hydroxytryptamine 6 receptor expressed in HeLa cells. It counts as cell-based. The method, boiled down: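 Competition binding against [3H]-LSD on cloned human 5-HT6 receptors stably expressed in HeLa cells. Ki determined in triplicate; single-point lines are % inhibition at 1000 nM.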

Test [2] deals with T1, 5-hydroxytryptamine receptor 6. Description: Maximum percentage inhibition of 5-HT stimulated cAMP production in HeLa cells expressing 5-hydroxytryptamine 6 receptor. Type of test: functional, cell-based. The method, boiled down: (§1)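 Antagonist mode: cAMP production in HeLa cells stably transfected with the human 5-HT6 receptor was stimulated with 5-HT, and inhibition was measured across a range of ligand concentrations. IC50 and Imax each determined in triplicate.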

Test [3] has the same target. Description: Inhibition of 5-HT stimulated cAMP production in HeLa cells expressing human 5-hydroxytryptamine 6 receptor. Type of test: functional, cell-based. The method, boiled down: as §1
In general terms: Changes in cAMP serve as a functional read-out for many G protein-coupled receptors.

The target is the same in test [4]. Kind of test: Maximum percentage agonism of cAMP production in HeLa cells expressing human 5-hydroxytryptamine 6 receptor. It counts as functional, cell-based. Summed up: (§2)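 cAMP production read out across a range of ligand concentrations in HeLa cells stably transfected with the human 5-HT6 receptor, ligand given alone as agonist. EC50 and Emax each determined in triplicate.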

For test [5] the target is unchanged. Kind of test: Effective agonist concentration in cAMP release assay in HeLa cells expressing human 5-hydroxytryptamine 6 receptor. It counts as functional, cell-based. The method, boiled down: as §2

T1 sequence (P50406 whole entry): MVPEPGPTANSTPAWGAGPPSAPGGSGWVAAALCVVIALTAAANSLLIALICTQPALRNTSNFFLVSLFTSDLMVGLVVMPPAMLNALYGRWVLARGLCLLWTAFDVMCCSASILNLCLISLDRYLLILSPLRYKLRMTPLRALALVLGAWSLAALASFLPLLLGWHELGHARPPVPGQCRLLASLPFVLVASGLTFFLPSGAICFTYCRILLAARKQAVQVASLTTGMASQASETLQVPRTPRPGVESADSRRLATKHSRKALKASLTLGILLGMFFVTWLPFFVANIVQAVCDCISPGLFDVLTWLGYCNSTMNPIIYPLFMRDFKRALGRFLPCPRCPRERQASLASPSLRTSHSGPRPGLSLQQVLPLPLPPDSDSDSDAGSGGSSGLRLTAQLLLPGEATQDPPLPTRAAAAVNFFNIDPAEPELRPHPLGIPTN

With `CN1CCC[C@H]1Cc1c[nH]c2ccc(NS(=O)(=O)c3ccc(C(F)(F)F)cc3)cc12`, the Ki – broadly, the dissociation constant of the complex between target and ligand, obtained from inhibition or displacement – in test [1] is 10 nM. The Imax in test [2] was 78%. Moreover, the half-maximal inhibitory concentration (IC50) (commonly the concentration that inhibits the measured activity by half) in test [3] turned out to be 21.6 nM.

In turn, `CN1CCC[C@H]1Cc1c[nH]c2ccc(NS(=O)(=O)c3ccc(F)cc3Cl)cc12` displayed a Ki in test [1] of 35 nM.

For `CN1CCC[C@@H]1Cc1c[nH]c2ccc(NS(=O)(=O)c3ccc(F)cc3)cc12`, the Emax – broadly, the size of the effect at its maximum, as opposed to the concentration needed – in test [4] was 85%. In addition, the Ki in test [1] was 1 nM. The EC50 (commonly the concentration giving half of the maximal effect) in test [5] was determined as 1.1 nM.

In test [4], `CN1CCC[C@@H]1Cc1c[nH]c2ccc(NS(=O)(=O)c3ccc(OC(F)(F)F)cc3)cc12` gave an Emax of 94%. The compound also had a Ki in test [1] of 1 nM. Besides, in test [5], the EC50 is 2.9 nM.

Take `COc1ccc(Cl)cc1S(=O)(=O)Nc1ccc2[nH]cc(C[C@@H]3CCCN3C)c2c1`: the inhibitory constant (Ki) in test [1] came out at 24 nM.

Take `O=S(=O)(Nc1ccc2[nH]cc(C[C@H]3CCCN3)c2c1)c1ccc(F)cc1F`: the maximal response (Emax) in test [4] was 78%. The affinity in test [1] corresponds to a Ki of 8 nM. In addition, the concentration for a half-maximal effect (EC50) in test [5] stood at 5.2 nM.

Take `O=S(=O)(Nc1ccc2[nH]cc(C[C@H]3CCCN3)c2c1)c1ccc(OC(F)(F)F)cc1`: the maximum response (Emax) in test [4] is 86%. In test [1], this compound yielded an inhibition constant Ki of 5 nM. For the same compound, it took 4.2 nM to reach a half-maximal effect in test [5] (EC50).

Consider `O=S(=O)(Nc1ccc2[nH]cc(C[C@@H]3CCCN3)c2c1)c1ccc(Br)cc1`, for which the affinity in test [1], expressed as Ki, was 57 nM.

The compound `O=S(=O)(Nc1ccc2[nH]cc(C[C@@H]3CCCN3)c2c1)c1ccc(F)cc1F` returned an inhibitory constant (Ki) in test [1] of 131 nM.

Turning to `O=S(=O)(Nc1ccc2[nH]cc(C[C@@H]3CCCN3)c2c1)c1cccc(Cl)c1`, the Ki in test [1] was found to be 36 nM.

Take `Cc1ccc(S(=O)(=O)Nc2ccc3[nH]cc(C[C@H]4CCCN4C)c3c2)cc1`: the maximum response (Emax) in test [4] was determined as 79%. In test [1], this compound registered a Ki of 1 nM. The compound further gave an EC50 in test [5] of 1.3 nM.

The compound `O=S(=O)(Nc1ccc2[nH]cc(C[C@H]3CCCN3)c2c1)c1cccc(C(F)(F)F)c1` gave an Emax in test [4] of 77%. This compound displayed an inhibition constant (Ki) in test [1] of 4 nM. A half-maximal effect in test [5] (EC50) was put at 5.8 nM.

In test [1], `CN1CCC[C@H]1Cc1c[nH]c2ccc(NS(=O)(=O)c3ccccc3Br)cc12` displayed a Ki of 5 nM. In test [2], the Imax is 75%. In test [3], this compound returned an IC50 of 0.8 nM.

In turn, `CC(C)c1ccc(S(=O)(=O)Nc2ccc3[nH]cc(C[C@H]4CCCN4C)c3c2)cc1` gave a Ki in test [1] of 1 nM.

With `CN1CCC[C@H]1Cc1c[nH]c2ccc(NS(=O)(=O)c3cccc(Cl)c3)cc12`, the Ki in test [1] was 11 nM.

In test [4], `CN1CCC[C@@H]1Cc1c[nH]c2ccc(NS(=O)(=O)c3cccc(C(F)(F)F)c3)cc12` registered an Emax of 90%. In addition, the affinity in test [1] corresponds to a Ki of 1 nM. The compound also registered a concentration for a half-maximal effect (EC50) in test [5] of 3.2 nM.

In test [4], `COc1ccc(S(=O)(=O)Nc2ccc3[nH]cc(C[C@H]4CCCN4C)c3c2)cc1` gave a maximal response (Emax) of 83%. In test [1], this compound returned a Ki of 1 nM. The same compound gave an EC50 in test [5] of 2.2 nM.

In test [1], `O=S(=O)(Nc1ccc2[nH]cc(C[C@H]3CCCN3)c2c1)c1ccc(I)cc1` displayed a Ki of 1 nM.

On to `CN1CCC[C@H]1Cc1c[nH]c2ccc(NS(=O)(=O)c3ccc(Cl)c(Cl)c3)cc12`, for which, in test [1], the inhibition constant (Ki) came to 7 nM.

For `CN1CCC[C@H]1Cc1c[nH]c2ccc(NS(=O)(=O)c3ccc(OC(F)(F)F)cc3)cc12`, the Emax in test [4] came out at 68%. Besides, the inhibition constant Ki in test [1] stood at 8 nM. The Imax in test [2] was 85%. This compound had a concentration for half-maximal inhibition (IC50) in test [3] of 25.8 nM. Besides, the response in test [5] was half-maximal at 180 nM (EC50).

In turn, `O=S(=O)(Nc1ccc2[nH]cc(C[C@H]3CCCN3)c2c1)c1ccc(Cl)c(Cl)c1` showed an inhibition constant (Ki) in test [1] of 3 nM.

For `CN1CCC[C@H]1Cc1c[nH]c2ccc(NS(=O)(=O)c3cccc(C(F)(F)F)c3)cc12`, the Ki in test [1] stood at 12 nM. In test [2], this compound yielded an Imax of 78%. This compound gave an IC50 in test [3] of 14.1 nM.

On to `CN1CCC[C@@H]1Cc1c[nH]c2ccc(NS(=O)(=O)c3ccc(Cl)c(Cl)c3)cc12`, for which the affinity in test [1], expressed as Ki, was 1 nM.

Consider `COc1ccc(S(=O)(=O)Nc2ccc3[nH]cc(C[C@@H]4CCCN4C)c3c2)cc1`, for which, in test [1], the Ki was 34 nM.

In the case of `CN1CCC[C@@H]1Cc1c[nH]c2ccc(NS(=O)(=O)c3ccc(I)cc3)cc12`, in test [4], the maximum response (Emax) came to 72%. Also, in test [1], the Ki was found to be 0.3 nM. For the same compound, it took 2.7 nM to reach a half-maximal effect in test [5] (EC50).

In test [1], `Cc1c(S(=O)(=O)Nc2ccc3[nH]cc(C[C@@H]4CCCN4C)c3c2)sc2ccc(Cl)cc12` displayed a Ki of 2 nM. Moreover, the Imax in test [2] was found to be 91%. For the same compound, the half-inhibitory concentration (IC50) in test [3] came to 1.1 nM.

`CN1CCC[C@H]1Cc1c[nH]c2ccc(NS(=O)(=O)c3ccccc3)cc12`: the inhibition constant (Ki) in test [1] came out at 16 nM.

`CN1CCC[C@H]1Cc1c[nH]c2ccc(NS(=O)(=O)c3ccccc3Cl)cc12` showed an inhibitory constant (Ki) in test [1] of 22 nM.

For the compound `O=S(=O)(Nc1ccc2[nH]cc(C[C@H]3CCCN3)c2c1)c1cccc(Cl)c1`, in test [4], the Emax came out at 92%. Also, in test [1], the Ki turned out to be 2 nM. Further, the EC50 in test [5] was 1 nM.

In the case of `O=S(=O)(Nc1ccc2[nH]cc(C[C@H]3CCCN3)c2c1)c1ccccc1`, the Emax in test [4] came out at 73%. The same compound yielded an inhibition constant Ki in test [1] of 4 nM. Also, it took 1.4 nM to reach a half-maximal effect in test [5] (EC50).

The compound `CN1CCC[C@@H]1Cc1c[nH]c2ccc(NS(=O)(=O)c3ccc4ccccc4c3)cc12` came in with a Ki in test [1] of 1 nM.

On to `CN1CCC[C@@H]1Cc1c[nH]c2ccc(NS(=O)(=O)c3ccccc3F)cc12`, for which, in test [4], the maximal response (Emax) worked out at 91%. Further, the affinity in test [1] corresponds to a Ki of 1 nM. Besides, the 50% effective concentration (EC50) in test [5] was determined as 1.3 nM.

With `CC(C)c1ccc(S(=O)(=O)Nc2ccc3[nH]cc(C[C@@H]4CCCN4C)c3c2)cc1`, in test [1], the affinity, expressed as Ki, was 3 nM. The compound further displayed an Imax in test [2] of 76%. The compound further yielded an IC50 in test [3] of 21.1 nM.

In test [4], `Cc1noc(C)c1S(=O)(=O)Nc1ccc2[nH]cc(C[C@H]3CCCN3C)c2c1` gave an Emax of 77%. Further, the affinity in test [1] corresponds to a Ki of 1 nM. This compound came in with an EC50 in test [5] of 0.8 nM.

`CC(C)c1ccc(S(=O)(=O)Nc2ccc3[nH]cc(C[C@H]4CCCN4)c3c2)cc1`: the Ki in test [1] turned out to be 1 nM.

`O=S(=O)(Nc1ccc2[nH]cc(C[C@H]3CCCN3)c2c1)c1ccccc1F` returned an inhibition constant (Ki) in test [1] of 4 nM.

The compound `Cc1ccc(S(=O)(=O)Nc2ccc3[nH]cc(C[C@H]4CCCN4)c3c2)cc1` showed an inhibition constant (Ki) in test [1] of 4 nM.

The compound `O=S(=O)(Nc1ccc2[nH]cc(C[C@H]3CCCN3)c2c1)c1ccc(Cl)cc1` yielded a maximal response (Emax) in test [4] of 99%. The same compound had an inhibition constant (Ki) in test [1] of 3 nM. This compound yielded a 50% effective concentration (EC50) in test [5] of 4.5 nM.

For `CN1CCC[C@@H]1Cc1c[nH]c2ccc(NS(=O)(=O)c3ccc(C(F)(F)F)cc3)cc12`, the Emax in test [4] was 85%. For the same compound, in test [1], the affinity corresponds to a Ki of 0.4 nM. A half-maximal effect in test [5] (EC50) was put at 4.5 nM.

For `CN1CCC[C@H]1Cc1c[nH]c2ccc(NS(=O)(=O)c3ccc4ccccc4c3)cc12`, in test [1], the affinity corresponds to a Ki of 1 nM. This compound showed an Imax in test [2] of 95%. In test [3], this compound displayed a half-inhibitory concentration (IC50) of 10.4 nM.

Regarding `O=S(=O)(Nc1ccc2[nH]cc(C[C@H]3CCCN3)c2c1)c1ccc(F)cc1`, the affinity in test [1], expressed as Ki, was 4 nM.

For the compound `CN1CCC[C@@H]1Cc1c[nH]c2ccc(NS(=O)(=O)c3ccccc3)cc12`, the inhibitory constant (Ki) in test [1] was 1 nM.

As for `CN1CCC[C@H]1Cc1c[nH]c2ccc(NS(=O)(=O)c3ccc(Br)cc3)cc12`, in test [1], the Ki was 9 nM. Besides, the Imax in test [2] came out at 85%. For the same compound, the midpoint of inhibition in test [3], the IC50, lay at 1.6 nM.

In test [1], `O=S(=O)(Nc1ccc2[nH]cc(C[C@H]3CCCN3)c2c1)c1ccc(F)cc1Cl` came in with a Ki of 9 nM.

With `O=S(=O)(Nc1ccc2[nH]cc(C[C@H]3CCCN3)c2c1)c1ccc(Br)cc1`, affinity in test [1] was put at a Ki of 3 nM.
